Data from ChEMBL document CHEMBL4017517, “Small Molecule Inhibitors Simultaneously Targeting Cancer Metabolism and Epigenetics: Discovery of Novel Nicotinamide Phosphoribosyltransferase (NAMPT) and Histone Deacetylase (HDAC) Dual Inhibitors” (J Med Chem, 2017).
Calls of active or inactive are those of the source. The calls are words filed in the database; no cut-off is given here.

Legend:
[1] = molecular target: Nicotinamide phosphoribosyltransferase (Homo sapiens, UniProt P43490); assay: Inhibition of human recombinant NAMPT using NAM as substrate preincubated for 5 mins followed by substrate addition measured after 15 mins by fluorescence assay
[2] = test system: MDA-MB-231; assay: cells; type: functional, cell-based; settings: Homo sapiens, MDA-MB-231, 72 h
[3] = test system: HepG2; assay: cells; type: functional, cell-based; settings: Homo sapiens, HepG2, 72 h
[4] = molecular target: Histone deacetylase 1 (Homo sapiens, UniProt Q13547); assay: Inhibition of human recombinant HDAC1 (1 to 482 residues) expressed in Baculovirus using Ac-Leu-Gly-Lys(Ac)-AMC as substrate preincubated for 5 mins followed by substrate addition measured after 30 mins by fluorescence assay
[5] = test system: HCT-116; assay: cells; type: functional, cell-based; settings: Homo sapiens, HCT-116, 72 h
[6] = test system: HCT-116; assay: Antitumor activity against human HCT116 cells xenografted in BALB/C nude mouse assessed as tumor growth inhibition at 15 mg/kg, ip bid administered for 21 consecutive days measured after 30 to 33 days post implantation relative to control; type: functional; settings: HCT-116, ip, read-out: TGI
Method in brief: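 HCT116 cells implanted subcutaneously in right axilla of male BALB/C nude mice (18–20 g). Dosing began at tumor volume about 100–300 mm³; five mice per treatment, eight controls. Given ip bid for 21 consecutive days in 0.1% Tween 80 in normal saline, with vehicle controls. Caliper volume TV = 1/2 × a × b² measured every 3 days. Mice sacrificed day 30–33 post-implant; TGI calculated at end of treatment.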

[7] = test system: HCT-116; assay: Induction of apoptosis in human HCT116 cells assessed as late apoptotic cells at 5 uM after 72 hrs by Annexin V-FITC/propidium iodide staining-based flow cytometric analysis (reference value: 3.33%); type: functional
Method in brief: (§1)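 HCT116 cells seeded at 5×10^5 cells/mL in six-well plates, treated at 5 μM for 72 h alongside vehicle. Cells trypsinized, washed twice in cold PBS, and resuspended in 1× binding buffer. Stained with annexin V-FITC 15 min at room temperature, then PI 15 min in dark, then flow cytometry.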

[8] = test system: HCT-116; assay: Induction of apoptosis in human HCT116 cells assessed as necrotic cells at 5 uM after 72 hrs by Annexin V-FITC/propidium iodide staining-based flow cytometric analysis (reference value: 1.25%); type: functional; method in brief: as §1
[9] = test system: HCT-116; assay: Induction of apoptosis in human HCT116 cells assessed as early apoptotic cells at 5 uM after 72 hrs by Annexin V-FITC/propidium iodide staining-based flow cytometric analysis (reference value: 7.82%); type: functional; method in brief: as §1
[10] = test system: HCT-116; assay: Antitumor activity against human HCT116 cells xenografted in BALB/C nude mouse assessed as tumor growth inhibition at 25 mg/kg, po administered as single dose for 14 consecutive days measured after 30 to 33 days post implantation; type: functional, organism-based
Method in brief: (§2)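 Male BALB/C nude mice (18–20 g) bearing subcutaneous HCT116 right-axilla tumors; treatment started at about 100–300 mm³. Five mice per treatment, eight controls. Dosed po 25 mg/kg/day for 14 consecutive days as suspension in 0.5% carboxymethyl cellulose; controls got vehicle. Tumor volume (1/2 × length × width²) and body weight recorded every 3 days. Sacrifice day 30–33 post-implant.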

[11] = Terminal half life in BALB/C nude mouse at 25 mg/kg, po; type: ADME, organism-based; settings: in vivo, read-out: beta t1/2 (converted)
Method in brief: (§3)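 Mice given a single oral dose of 25 mg/kg. Plasma pharmacokinetics sampled to obtain terminal half-life and Cmax.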

[12] = test system: Mus musculus; assay: Toxicity in BALB/C nude mouse xenografted with human HCT116 cells assessed as change in body weight at 25 mg/kg, po administered as single dose for 14 consecutive days measured during compound dosing; type: organism-based; settings: in vivo; method in brief: as §2
[13] = Cmax in BALB/C nude mouse at 25 mg/kg, po; type: ADME, organism-based; set-up: dose 25 mg/kg, route oral; settings: in vivo; method in brief: as §3

Chain of Nicotinamide phosphoribosyltransferase (P43490 whole entry): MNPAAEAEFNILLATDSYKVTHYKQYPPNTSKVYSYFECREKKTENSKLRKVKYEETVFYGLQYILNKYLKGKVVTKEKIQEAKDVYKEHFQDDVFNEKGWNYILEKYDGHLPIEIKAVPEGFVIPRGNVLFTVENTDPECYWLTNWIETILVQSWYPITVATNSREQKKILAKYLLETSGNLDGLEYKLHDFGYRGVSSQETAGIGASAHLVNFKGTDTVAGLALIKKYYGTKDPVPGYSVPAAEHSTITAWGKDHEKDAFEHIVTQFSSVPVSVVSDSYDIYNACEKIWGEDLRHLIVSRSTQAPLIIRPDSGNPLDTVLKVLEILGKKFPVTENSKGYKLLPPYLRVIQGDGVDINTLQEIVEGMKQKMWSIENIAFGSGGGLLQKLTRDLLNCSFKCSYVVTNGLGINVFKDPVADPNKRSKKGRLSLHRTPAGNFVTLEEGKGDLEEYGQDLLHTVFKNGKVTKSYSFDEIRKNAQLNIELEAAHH
Chain of Histone deacetylase 1 (Q13547 whole entry, the tested form may be a part): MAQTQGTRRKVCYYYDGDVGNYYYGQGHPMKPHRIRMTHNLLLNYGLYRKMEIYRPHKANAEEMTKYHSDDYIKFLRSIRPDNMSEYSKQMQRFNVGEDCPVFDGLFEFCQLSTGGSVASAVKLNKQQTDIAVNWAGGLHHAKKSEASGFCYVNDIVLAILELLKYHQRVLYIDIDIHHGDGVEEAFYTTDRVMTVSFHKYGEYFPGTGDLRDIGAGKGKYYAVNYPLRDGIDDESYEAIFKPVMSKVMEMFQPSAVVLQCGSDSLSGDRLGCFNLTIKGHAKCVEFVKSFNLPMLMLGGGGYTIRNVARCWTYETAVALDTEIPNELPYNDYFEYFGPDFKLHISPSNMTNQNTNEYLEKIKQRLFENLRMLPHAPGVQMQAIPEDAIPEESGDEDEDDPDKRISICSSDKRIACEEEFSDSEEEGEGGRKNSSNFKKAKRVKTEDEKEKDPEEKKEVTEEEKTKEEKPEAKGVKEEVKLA

Row | SMILES | IC50 [1] [µM] | IC50 [2] [µM] | IC50 [3] [µM] | IC50 [4] [µM] | IC50 [5] [µM] | inhibition in vivo at 15 mg/kg [6] [%] | Activity [7] [%] | Activity [8] [%] | Activity [9] [%] | TGI [10] | half-life [11] [h] | Activity [12] | Cmax [13] [nM]
1 | Cc1ccc(CNC(=S)Nc2ccc(C(=O)Nc3ccccc3N)cc2)cn1 | > 2 | 63 | 11 | 0.26 | 11 | – | – | – | – | – | – | – | –
2 | Nc1ccccc1NC(=O)c1ccc(NC(=S)NCc2ccc(F)nc2)cc1 | > 2 | 81 | 5.2 | 0.37 | 10 | – | – | – | – | – | – | – | –
3 | Nc1ccccc1NC(=O)c1ccc(NC(=S)NCc2ccc(F)cc2)cc1 | > 2 | > 100 | 8.8 | 0.3 | 15 | – | – | – | – | – | – | – | –
4 | Nc1ccccc1NC(=O)c1ccc(CCn2cc(-c3cccnc3)nn2)cc1 | 0.19 | 41 | 3.2 | 0.18 | 5.5 | – | – | – | – | – | – | – | –
5 | Nc1ccccc1NC(=O)c1ccc(NC(=S)NCc2ccccc2F)cc1 | > 2 | > 100 | 5.4 | 0.3 | 6.3 | – | – | – | – | – | – | – | –
6 | Nc1ccccc1NC(=O)c1ccc(CNC(=O)c2cc3cnccc3s2)cc1 | > 2 | 40 | 0.38 | 0.083 | 3 | – | – | – | – | – | – | – | –
7 | Nc1ccc(CNC(=S)Nc2ccc(C(=O)Nc3ccccc3N)cc2)cn1 | > 2 | > 100 | 14 | 0.2 | 27 | – | – | – | – | – | – | – | –
8 | Nc1ccccc1NC(=O)c1ccc(NC(=O)NCc2ccc(F)nc2)cc1 | > 2 | 91 | 13 | 0.28 | 14 | – | – | – | – | – | – | – | –
9 | Nc1ccccc1NC(=O)c1ccc(NC(=S)NCc2cccc(Cl)c2)cc1 | > 2 | 92 | 2.6 | 0.18 | 5.9 | – | – | – | – | – | – | – | –
10 | Nc1ccccc1NC(=O)c1ccc(NC(=O)NCc2cccnc2)cc1 | 0.55 | > 100 | 5.1 | 0.22 | 9.4 | – | – | – | – | – | – | – | –
11 | Nc1ccccc1NC(=O)c1ccc(NC(=O)/C(Cl)=C(\Cl)c2cccnc2)cc1 | > 2 | 13 | 0.56 | 0.67 | 2.4 | – | – | – | – | – | – | – | –
12 | Nc1ccccc1NC(=O)c1ccc(NC(=S)NCc2cccc(F)c2)cc1 | > 2 | 74 | 2.9 | 0.17 | 5.9 | – | – | – | – | – | – | – | –
13 | Nc1ccccc1NC(=O)c1ccc(NC(=S)NCc2ccc3c(c2)OCO3)cc1 | > 2 | > 100 | 5.1 | 0.1 | 8.4 | – | – | – | – | – | – | – | –
14 | O=C(/C=C/c1cccnc1)NCCCCC1CCN(C(=O)c2ccccc2)CC1 [DAPORINAD] | – | 1.3 | 0.89 | – | 1.6 | 39 | – | – | – | – | – | – | –
15 | O=S(=O)(c1ccc(NC(=S)NCc2cccnc2)cc1)N1CCCCC1 | – | – | 5.3 | > 10 | 41 | – | 11.4 | 1.62 | 29.11 | – | – | – | –
16 | Nc1ccccc1NC(=O)c1ccc(CNC(=O)c2ccn3ccnc3c2)cc1 | > 2 | 46 | 5.5 | 0.087 | 1.8 | – | – | – | – | – | – | – | –
17 | Nc1ccccc1NC(=O)c1ccc(CNC(=O)c2cc3ccncc3[nH]2)cc1 | > 2 | 41 | 4.7 | 0.071 | 3.3 | – | – | – | – | – | – | – | –

Row | SMILES | IC50 [1] [µM] | IC50 [2] [µM] | IC50 [3] [µM] | IC50 [4] [µM] | IC50 [5] [µM] | inhibition in vivo at 15 mg/kg [6] [%] | Activity [7] [%] | Activity [8] [%] | Activity [9] [%] | TGI [10] | half-life [11] [h] | Activity [12] | Cmax [13] [nM]
18 | Nc1ccccc1NC(=O)c1ccc(NC(=S)NCc2ccc(Cl)nc2)cc1 | > 2 | 42 | 19 | 0.25 | 6.1 | – | – | – | – | – | – | – | –
19 | CC(=O)Nc1ccc(C(=O)Nc2ccccc2N)cc1 [TACEDINALINE] | > 2 | – | 10 | – | 10 | – | 20.75 | 3.71 | 10.81 | – | – | – | –
20 | CC(C)(C)OC(=O)Nc1ccc(CNC(=O)Nc2ccc(C(=O)Nc3ccccc3N)cc2)cn1 | > 2 | > 100 | 100 | 3.3 | 100 | – | – | – | – | – | – | – | –
21 | Nc1ccccc1NC(=O)c1ccc(NC(=S)NCc2nc3ccccc3[nH]2)cc1 | > 2 | > 100 | 31 | 0.046 | 22 | – | – | – | – | – | – | – | –
22 | Nc1cccc(CNC(=S)Nc2ccc(C(=O)Nc3ccccc3N)cc2)c1 | > 2 | > 100 | 3.3 | 0.22 | 2.8 | – | – | – | – | – | – | – | –
23 | Nc1ccccc1NC(=O)c1ccc(NC(=S)NCc2cncc(Br)c2)cc1 | > 2 | 39 | 7.5 | 0.35 | 9.2 | – | – | – | – | – | – | – | –
24 | Nc1ccc(CNC(=O)Nc2ccc(C(=O)Nc3ccccc3N)cc2)cn1 | > 2 | > 100 | 3.1 | 0.33 | 7.3 | – | – | – | – | – | – | – | –
25 | Nc1ccccc1NC(=O)c1ccc(NC(=S)NCc2cccnc2)cc1 | 0.116 to 0.12 | – | 4.2 | 1.6 | 1 | – | – | – | – | Active | 1.8 | Non-Toxic | 2300
26 | Nc1ccccc1NC(=O)c1ccc(CNC(=O)c2cc3cnccc3[nH]2)cc1 | > 2 | 48 | 1.7 | 0.084 | 4 | – | – | – | – | – | – | – | –
27 | Nc1ccccc1NC(=O)c1ccc(NC(=O)/C=C/c2cccnc2)cc1 | 0.23 | > 100 | 2.7 | 0.62 | 48 | – | – | – | – | – | – | – | –
28 | Nc1ccccc1NC(=O)c1ccc(Cn2cc(-c3ccc(NC(=O)NCc4cccnc4)cc3)nn2)cc1 | 0.018 | > 100 | 8.1 | 0.041 | > 100 | – | – | – | – | – | – | – | –
29 | Nc1ccccc1NC(=O)c1ccc(CNC(=O)c2ccc3cncn3c2)cc1 | > 2 | 54 | 3.4 | 0.093 | 7.4 | – | – | – | – | – | – | – | –
30 | Nc1ccccc1NC(=O)c1ccc(CNC(=O)c2cc3cccnc3[nH]2)cc1 | > 2 | > 100 | 6.1 | 0.033 | 10 | – | – | – | – | – | – | – | –
31 | Nc1ccccc1NC(=O)c1ccc(CNC(=O)c2ccc3cn[nH]c3c2)cc1 | > 2 | 98 | 23 | 0.24 | 18 | – | – | – | – | – | – | – | –
32 | Nc1ccccc1NC(=O)c1ccc(NC(=O)NCc2ccc(Cl)nc2)cc1 | > 2 | 34 | 2.4 | 0.021 | 5.2 | – | – | – | – | – | – | – | –
33 | Nc1ccccc1NC(=O)c1ccc(NC(=S)NCc2cncc(F)c2)cc1 | > 2 | 85 | 13 | 0.44 | 15 | – | – | – | – | – | – | – | –
